From ChEMBL document CHEMBL1126713, “Nonpeptide angiotensin II receptor antagonists. 1. Synthesis and in vitro structure-activity relationships of 4-[[[(1H-pyrrol-1-ylacetyl)amino]phenyl]methyl]imidazole derivatives as angiotensin II receptor antagonists” (J Med Chem, 1993)

Columns and labels:
[1] = biological target: T1, Type-1 angiotensin II receptor B (Rattus norvegicus, UniProt P29089); test: Binding affinity against angiotensin II receptor type 1 (AT1) from rat liver.
T1 sequence (P29089 whole entry): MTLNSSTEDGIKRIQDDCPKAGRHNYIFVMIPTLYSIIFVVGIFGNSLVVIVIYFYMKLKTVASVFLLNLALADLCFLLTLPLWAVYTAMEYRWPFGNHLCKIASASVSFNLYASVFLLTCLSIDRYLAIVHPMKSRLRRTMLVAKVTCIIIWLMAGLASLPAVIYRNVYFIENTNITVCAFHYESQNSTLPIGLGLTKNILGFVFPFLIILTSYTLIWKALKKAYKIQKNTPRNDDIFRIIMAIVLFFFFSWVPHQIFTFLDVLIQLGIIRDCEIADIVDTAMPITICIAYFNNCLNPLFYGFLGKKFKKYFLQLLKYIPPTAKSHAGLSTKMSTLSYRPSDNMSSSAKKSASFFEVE
Procedure, shortened: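 Compounds were added from DMSO at 100× the final concentration. Samples were filtered on glass-fiber filters presoaked in Tris pH 7.7 with bacitracin and scintillation-counted. Nonspecific binding used 10 μM saralasin. IC50 came from nonlinear mass-action fits of five or six doses or more (mean ± SEM).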

[2] = biological target: T2, Type-1 angiotensin II receptor B (Rattus norvegicus) (UniProt P29089); test: Binding affinity against angiotensin II (AT1 receptor) from rat liver expressed as % inhibition at 10 e -7 M
T2 sequence (whole entry): T1 sequence (P29089 whole entry)

Oryctolagus cuniculus = species on record: Oryctolagus cuniculus; test: Inhibition of Angiotensin II induced contraction of isolated rabbit aortic rings; assay type: functional; details: Aorta
Procedure, shortened: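 Thoracic aortic rings, 4–5 mm, from New Zealand White rabbits (3–4 kg) were held in PSS at 37 °C under 95% O2/5% CO2, with isometric force recorded. Rings were equilibrated 1.5 h, primed with 122 mM KCl and given two 10^-8 M AII control contractions. Compound in DMSO was incubated 10 min before the AII concentration–response was repeated. IC50 is the concentration halving AII contraction relative to the averaged controls.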

Compound	IC50 [1] [nM]	inhibition [2] [%]	IC50 (Oryctolagus cuniculus) [nM]
CCCCc1nc2c(C)cccc2n1Cc1ccc(NC(=O)[C@H](Cc2ccccc2)n2cccc2C(=O)O)cc1	930	–	–
CCCCc1nc(Cl)c(C(=O)OC)n1Cc1ccc(NC(=O)[C@H](Cc2cccs2)n2cccc2)cc1	–	2.5	–
CCCCc1ncc(C(=O)OC)n1Cc1ccc(NC(=O)[C@H](Cc2ccccc2)n2cccc2C(=O)OC)cc1	–	33	–
CCCCc1nc(Cl)c(CC(=O)O)n1Cc1ccc(NC(=O)CCc2ccccc2)cc1	–	7.8	–
CCCCc1nc(Cl)c(CO)n1Cc1ccc(NC(=O)C(C#N)Cc2ccccc2)cc1 (configuration not stated)	2600	–	–
CCCCc1nc(Cl)c(CC(=O)O)n1Cc1ccc(NC(=O)[C@H](Cc2ccccc2)n2cccc2C(=O)O)cc1	–	–	520
CCCCc1nc(Cl)c(CC(=O)O)n1Cc1ccc(NC(=O)[C@H](Cc2ccccc2)n2cc(C#N)c3ccccc32)cc1	1290	–	–
CCCCc1nc(Cl)c(CC(=O)OC)n1Cc1ccc(NC(=O)[C@H](Cc2ccccc2)n2ccc(C(=O)OCC)c2C)cc1	1470	–	–
CCCCc1nc(Cl)c(CC(=O)OC)n1Cc1ccc(NC(=O)[C@H](Cc2ccccc2)n2ccc(C(=O)OCC)c2)cc1	–	7.2	–
CCCCc1nc(Cl)c(CO)n1Cc1ccc(NC(=O)[C@H](Cc2ccccc2)n2cccc2)cc1	–	8.1	–
CCCCc1nc(Cl)c(CO)n1Cc1ccc(NC(=O)[C@H](c2ccccc2)n2cccc2C(=O)OC)cc1	1120	–	–
CCCCc1nc(Cl)c(CC(=O)OC)n1Cc1ccc(NC(=O)[C@H](Cc2ccccc2)n2cccc2C)cc1	–	14.8	–
CCCCc1nc(Cl)c(CC(=O)OC)n1Cc1ccc(NC(=O)[C@H](Cc2cccs2)n2cccc2C(=O)OC)cc1	800	–	–
CCCCc1nc(Cl)c(C(=O)OC)n1Cc1ccc(NC(=O)[C@H](Cc2cccs2)n2cccc2C(=O)OC)cc1	–	11	–
CCCCc1nc(Cl)c(C(=O)OC)n1Cc1ccc(NC(=O)[C@H](Cc2ccccc2)n2cccc2C(=O)OC)cc1	–	15	–
CCCCc1nc(Cl)c(CO)n1Cc1ccc(NC(=O)C(=O)c2ccccc2)cc1	10900	–	–
CCCCc1nc(Cl)c(CO)n1Cc1ccc(NC(=O)Cn2cccc2C(=O)OC)cc1	8370	–	–
CCCCc1nc(-n2cccc2)c(C(=O)OCC)n1Cc1ccc(NC(=O)[C@H](Cc2ccccc2)n2cccc2C(=O)O)cc1	2500	–	–
CCCCc1nc(Cl)c(CO)n1Cc1ccc(NC(=O)C(Cc2ccccc2)c2nn[nH]n2)cc1 (configuration not stated)	2600	–	–

The remaining compounds from weak to strong by IC50 [1], led by results:

IC50 [1] [nM]	inhibition [2] [%]	IC50 (Oryctolagus cuniculus) [nM]	Compound
670	–	–	CCCCc1nc(Cl)c(C(=O)O)n1Cc1ccc(NC(=O)[C@H](Cc2cccs2)n2cccc2)cc1
590	–	–	CCCCc1nc(Cl)c(CO)n1Cc1ccc(NC(=O)[C@H](CCCC)n2cccc2C(=O)OC)cc1
500	–	–	CCCCc1nc(Cl)c(CC(=O)OC)n1Cc1ccc(NC(=O)[C@H](Cc2ccccc2)n2cccc2C(=O)OC)cc1
370	–	–	CCCCc1nc(Cl)c(CC(=O)O)n1Cc1ccc(NC(=O)[C@H](Cc2ccccc2)n2c(C)ccc2C)cc1
340	–	–	CCCCc1nc(-n2cccc2)c(C(=O)O)n1Cc1ccc(NC(=O)[C@H](Cc2ccccc2)n2cccc2C(=O)O)cc1
330	–	–	CCc1nc2c(C)cc(C)nc2n1Cc1ccc(NC(=O)[C@H](Cc2ccccc2)n2cccc2C(=O)OC)cc1
300	–	–	CCCCc1nc(Cl)c(CO)n1Cc1ccc(-c2ccccc2C(=O)O)cc1
240	–	14000	CCCCc1nc(Cl)c(CC(=O)O)n1Cc1ccc(NC(=O)[C@H](Cc2ccccc2)n2ccc(C(=O)OCC)c2)cc1
210	–	–	CCCCc1nc(Cl)c(CO)n1Cc1ccc(NC(=O)[C@H](Cc2ccccc2)n2cccc2C(=O)OC)cc1
210	–	6300	CCCCc1nc(Cl)c(CC(=O)O)n1Cc1ccc(NC(=O)[C@H](Cc2ccccc2)n2cccc2)cc1
210	–	–	CCCCc1nc(Cl)c(CCC(=O)OC)n1Cc1ccc(NC(=O)[C@H](Cc2ccccc2)n2cccc2C(=O)OC)cc1
180	–	17000	CCCCc1nc(Cl)c(CO)n1Cc1ccc(NC(=O)[C@H](Cc2ccccc2)n2cccc2C(=O)O)cc1
180	–	–	CCCCc1nc(Cl)c(C(=O)O)n1Cc1ccc(NC(=O)[C@H](Cc2cccs2)n2cccc2C(=O)O)cc1
140	–	–	CCCCc1nc(Cl)c(CC(=O)O)n1Cc1ccc(NC(=O)[C@H](Cc2ccccc2)n2ccc(C(=O)OCC)c2C)cc1
140	–	6400	CCCCc1nc(Cl)c(CC(=O)O)n1Cc1ccc(NC(=O)[C@H](Cc2ccccc2)n2cccc2C)cc1
92	–	–	CCCCc1nc(Cl)c(C(=O)O)n1Cc1ccc(-c2ccccc2C(=O)O)cc1
80	–	550	CCCCc1nc(Cl)c(C(=O)O)n1Cc1ccc(NC(=O)[C@H](Cc2ccccc2)n2cccc2C(=O)O)cc1
60	–	–	CCc1nc2c(C)cc(C)nc2n1Cc1ccc(NC(=O)[C@H](Cc2ccccc2)n2cccc2C(=O)O)cc1
24	–	–	CCCCc1nc(Cl)c(CC(=O)O)n1Cc1ccc(NC(=O)[C@H](Cc2cccs2)n2cccc2C(=O)O)cc1
22	–	220	CCCCc1nc(Cl)c(CCC(=O)O)n1Cc1ccc(NC(=O)[C@H](Cc2ccccc2)n2cccc2C(=O)O)cc1
20	–	110	CCCCc1ncc(C(=O)O)n1Cc1ccc(NC(=O)[C@H](Cc2ccccc2)n2cccc2C(=O)O)cc1
